Test results from PMC3946399 (Molecular pharmaceutics, 2013).
Where two headings read alike, the source gives them in different places.

Tests used:
[1] = tested on: SERCA; assay: Evaluation of synergy in SERCA ATPase assay; format: biochemical, rabbit
[2] = tested on: HL60/MX2 cells; assay: cells; format: cell-based
[3] = tested on: HL60/MX2 cells; format: cell-based; conditions: ratio of IC50 in HL60 and HL60/MX2
[4] = target: SERCA; conditions: cited from earlier work
[5] = target: SERCA1a (Oryctolagus cuniculus, UniProt P04191); format: biochemical, rabbit; conditions: for pKATP(reg) / pKATP(cat): pCa 5.4; for pKATP(reg): control 3.30 ± 0.08; for pKATP(cat): control 4.99 ± 0.07
How it was run: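 Ca2+-dependent ATPase activity was measured in light SR vesicles from fast-twitch skeletal muscle of New Zealand white rabbits, using an NADH-linked coupled assay. Buffer was 5 mM MgCl2, 100 mM KCl, 1 mM EGTA (free Ca2+ set by EGTA buffering), 0.4 mM NADH, 10 IU/mL LDH, 10 IU/mL PK, 7 ug/mL A23187, 50 mM MOPS pH 7.0. Compounds were added in 1% DMSO final. Runs were at 37 °C in duplicate or triplicate, and rates were taken from A340 decay.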

[6] = in combination with (−)-CXL017 at fixed molar ratio, CI<0.9 synergy

Sequence of SERCA1a (P04191 1-994 isoform P04191-2): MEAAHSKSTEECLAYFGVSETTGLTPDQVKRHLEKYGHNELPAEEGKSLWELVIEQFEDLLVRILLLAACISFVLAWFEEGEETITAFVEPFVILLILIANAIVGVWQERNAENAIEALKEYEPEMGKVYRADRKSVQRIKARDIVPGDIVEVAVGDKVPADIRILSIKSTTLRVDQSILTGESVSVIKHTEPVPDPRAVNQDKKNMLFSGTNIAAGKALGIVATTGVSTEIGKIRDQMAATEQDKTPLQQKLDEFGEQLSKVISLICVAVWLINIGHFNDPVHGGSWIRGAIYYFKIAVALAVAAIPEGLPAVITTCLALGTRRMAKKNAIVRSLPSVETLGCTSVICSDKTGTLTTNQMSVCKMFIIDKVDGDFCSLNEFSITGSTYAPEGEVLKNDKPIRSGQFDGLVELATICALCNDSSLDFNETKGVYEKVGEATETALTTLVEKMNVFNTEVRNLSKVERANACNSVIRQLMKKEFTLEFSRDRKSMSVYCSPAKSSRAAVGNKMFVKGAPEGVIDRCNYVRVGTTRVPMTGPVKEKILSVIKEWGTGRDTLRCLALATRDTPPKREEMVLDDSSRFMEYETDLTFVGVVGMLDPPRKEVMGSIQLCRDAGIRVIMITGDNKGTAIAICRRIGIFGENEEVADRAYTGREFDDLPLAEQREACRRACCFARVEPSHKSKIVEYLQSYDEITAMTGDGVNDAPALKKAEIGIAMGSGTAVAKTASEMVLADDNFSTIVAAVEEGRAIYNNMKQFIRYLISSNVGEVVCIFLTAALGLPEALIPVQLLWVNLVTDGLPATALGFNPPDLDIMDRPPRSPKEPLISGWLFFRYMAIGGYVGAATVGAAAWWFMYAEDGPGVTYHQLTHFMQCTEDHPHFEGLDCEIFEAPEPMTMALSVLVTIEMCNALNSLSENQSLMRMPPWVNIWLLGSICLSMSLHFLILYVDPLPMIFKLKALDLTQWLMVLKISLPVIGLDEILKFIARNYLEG

SMILES: CCOC(=O)CC1C(C(=O)OCC)=C(N)Oc2ccc(-c3cc(OC)cc(OC)c3)cc21 (single isomer, unassigned; (-)) [(−)-CXL017]
- combination index (CI) ([1]; (−)-CXL017 with each of the known SERCA inhibitors (TG, CPA, BHQ)): < 0.9
- cell viability ([2]; 6.25 µM): 47%

SMILES: CC(C)(C)c1cc(O)c(C(C)(C)C)cc1O [BHQ, 2,5-di-tert-butylhydroquinone]
- selectivity for resistant cell line (HL60/MX2 over HL60) [3]: 7.7 fold
- combination index (CI) [1, 6]: 0.15–0.25
- dissociation constant [4]: submicromolar

SMILES: CC(=O)C1=C(O)[C@@H]2[C@H]3c4c[nH]c5cccc(c45)C[C@H]3C(C)(C)N2C1=O [CPA, cyclopiazonic acid]
- selectivity for resistant cell line (HL60/MX2 over HL60) [3]: 17 fold
- combination index (CI) [1, 6]: 0.35–0.45
- dissociation constant [4]: submicromolar

SMILES: CCOC(=O)CC1C(C(=O)OCC)=C(N)Oc2ccc(-c3cc(OC)cc(OC)c3)cc21 (stereo not shown) [CXL017, Ethyl 2-amino-6-(3,5-dimethoxyphenyl)-4-(2-ethoxy-2-oxoethyl)-4H-chromene-3-carboxylate]
- IC50 [5]: 25 ± 1 µM
- pKATP(reg) ([5]; 10 μM CXL017, varied ATP): 2.96 ± 0.07
- pKATP(cat) ([5]; 10 μM CXL017, varied ATP): 3.92 ± 0.02
- pKATP(reg) ([5]; 30 μM CXL017, varied ATP): 2.6 ± 0.1
- pKATP(cat) ([5]; 30 μM CXL017, varied ATP): 3.99 ± 0.02
- effect on apparent Ca2+ affinity (pKCa) ([5]; 10 or 30 μM CXL017): no significant effect
- change in Vmax at catalytic and regulatory ATP sites ([5]; 10 or 30 μM CXL017, varied ATP, two-site model): no significant change

SMILES: C/C=C(/C)C(=O)O[C@H]1C(C)=C2[C@H]([C@@H]1OC(=O)CCCCCCC)[C@@](C)(OC(C)=O)C[C@H](OC(=O)CCC)[C@@]1(O)[C@H]2OC(=O)[C@@]1(C)O [TG, thapsigargin]
- selectivity for resistant cell line (HL60/MX2 over HL60) [3]: 400 fold
- combination index (CI) [1, 6]: 0.4–0.65
- viability at 0.009375 µM ([2]; Homo sapiens, HL60/MX2, read-out: cell viability): 43%
- dissociation constant [4]: submicromolar
